# What was measured:
# Type in all cases: functional
# [1] = test system: CCRF-CEM; assay: Cytotoxicity against human CCRF-CEM cells after 48 hrs by SRB assay; details: for TGI: read-out: pTGI (converted)
# Method in brief: (§1)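 NCI 60-cell five-dose screen. Cells grown in RPMI 1640 with 5% FBS and 2 mM glutamine, plated at 5000–40,000 cells/well, and preincubated 24 h at 37 °C in 5% CO2. Time-zero plates fixed with TCA. Five serial dilutions of DMSO stock added, then 48 h exposure. TCA fixation, 0.4% SRB staining, absorbance read at 515 nm. GI50 from [(Ti−Tz)/(C−Tz)]×100 = 50.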
# [2] = test system: A549; assay: Cytotoxicity against human A549 cells after 48 hrs by SRB assay; details: A549, 48 h; for TGI: read-out: pTGI (converted); method in brief: as §1
# [3] = test system: NCI-H23; assay: Cytotoxicity against human NCI-H23 cells after 48 hrs by SRB assay; details: NCI-H23, 48 h; for TGI: read-out: pTGI (converted)
# Method in brief: (§2)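 Five-dose screen, 10-fold or ½-log dilutions, compound stock in DMSO. Cells were in RPMI 1640 with 5% FBS and 2 mM glutamine at 5000–40,000 cells/well, preincubated 24 h, 37 °C, 5% CO₂, with a time-zero plate TCA-fixed. After 48 h drug exposure, cells were TCA-fixed and stained with 0.4% SRB, read at 515 nm. GI50, TGI and LC50 were derived from time-zero, control and test absorbances.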
# [4] = test system: COLO 205; assay: Cytotoxicity against human COLO205 cells after 48 hrs by SRB assay; details: COLO 205, 48 h; for TGI: read-out: pTGI (converted); method in brief: as §1
# [5] = test system: HCT-15; assay: Cytotoxicity against human HCT15 cells after 48 hrs by SRB assay; details: HCT-15, 48 h; for TGI: read-out: pTGI (converted); method in brief: as §1
# [6] = test system: KM12; assay: Cytotoxicity against human KM12 cells after 48 hrs by SRB assay; details: KM12, 48 h; for TGI: read-out: pTGI (converted); method in brief: as §1
# [7] = test system: SW-620; assay: Cytotoxicity against human SW620 cells after 48 hrs by SRB assay; details: SW-620, 48 h; for TGI: read-out: pTGI (converted)
# Method in brief: (§3)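 NCI 60-panel five-dose screen. Cells in RPMI 1640 with 5% FBS and 2 mM glutamine, plated at 5000–40,000 cells/well and preincubated 24 h at 37 °C under 5% CO2. Five 10-fold or half-log dilutions were added from a DMSO stock for 48 h. Cells were TCA-fixed (SR settled cells: 16% final), SRB-stained and read at 515 nm. GI50 was taken where (Ti−Tz)/(C−Tz)×100 = 50.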
# [8] = test system: SF-268; assay: Cytotoxicity against human SF268 cells after 48 hrs by SRB assay; details: SF-268, 48 h; for TGI: read-out: pTGI (converted); method in brief: as §2
# [9] = test system: SF-295; assay: Cytotoxicity against human SF295 cells after 48 hrs by SRB assay; details: SF-295, 48 h; for TGI: read-out: pTGI (converted); method in brief: as §2
# [10] = test system: SNB-19; assay: Cytotoxicity against human SNB19 cells after 48 hrs by SRB assay; details: SNB-19, 48 h; for TGI: read-out: pTGI (converted); method in brief: as §2
# [11] = test system: U-251; assay: Cytotoxicity against human U251 cells after 48 hrs by SRB assay; details: U-251, 48 h; for TGI: read-out: pTGI (converted); method in brief: as §3
# [12] = test system: Malme-3M; assay: Cytotoxicity against human MALME-3M cells after 48 hrs by SRB assay; details: for TGI: read-out: pTGI (converted); method in brief: as §1
# [13] = test system: M14; assay: Cytotoxicity against human M14 cells after 48 hrs by SRB assay; details: M14, 48 h; for TGI: read-out: pTGI (converted); method in brief: as §1
# [14] = test system: SK-MEL-28; assay: Cytotoxicity against human SK-MEL-28 cells after 48 hrs by SRB assay; details: SK-MEL-28, 48 h; for TGI: read-out: pTGI (converted); method in brief: as §2
# [15] = test system: SK-MEL-5; assay: Cytotoxicity against human SK-MEL-5 cells after 48 hrs by SRB assay; details: SK-MEL-5, 48 h; for TGI: read-out: pTGI (converted); method in brief: as §2
# [16] = test system: UACC-62; assay: Cytotoxicity against human UACC62 cells after 48 hrs by SRB assay; details: UACC-62, 48 h; for TGI: read-out: pTGI (converted); method in brief: as §3
# [17] = test system: OVCAR-3; assay: Cytotoxicity against human OVCAR3 cells after 48 hrs by SRB assay; details: OVCAR-3, 48 h; for TGI: read-out: pTGI (converted); method in brief: as §2
# [18] = test system: OVCAR-4; assay: Cytotoxicity against human OVCAR4 cells after 48 hrs by SRB assay; details: OVCAR-4, 48 h; for TGI: read-out: pTGI (converted); method in brief: as §2
# [19] = test system: OVCAR-5; assay: Cytotoxicity against human OVCAR5 cells after 48 hrs by SRB assay; details: OVCAR-5, 48 h; for TGI: read-out: pTGI (converted); method in brief: as §2
# [20] = test system: NCI/ADR-RES; assay: Cytotoxicity against human NCI/ADR-RES cells after 48 hrs by SRB assay; details: for TGI: read-out: pTGI (converted); method in brief: as §2
# [21] = test system: 786-0; assay: Cytotoxicity against human 786-0 cells after 48 hrs by SRB assay; details: 786-0, 48 h; for TGI: read-out: pTGI (converted); method in brief: as §1
# [22] = test system: TK-10; assay: Cytotoxicity against human TK10 cells after 48 hrs by SRB assay; details: TK-10, 48 h; for TGI: read-out: pTGI (converted); method in brief: as §3
# [23] = test system: MDA-MB-231; assay: Cytotoxicity against human MDA-MB-231 cells after 48 hrs by SRB assay; details: MDA-MB-231, 48 h; for TGI: read-out: pTGI (converted); method in brief: as §1
# [24] = test system: BT-549; assay: Cytotoxicity against human BT549 cells after 48 hrs by SRB assay; details: BT-549, 48 h; for TGI: read-out: pTGI (converted); method in brief: as §1
# [25] = test system: MDA-MB-468; assay: Cytotoxicity against human MDA-MB-468 cells after 48 hrs by SRB assay; details: MDA-MB-468, 48 h; for TGI: read-out: pTGI (converted); method in brief: as §2
compound,measurement,setting,value
CSC1=Nc2c(c(C)c(-c3ccccc3)n2CCCCl)C2=NC(=O)CN12,GI50,[1],5.13 µM
same,LC50,[1],> 100 µM
same,TGI,[1],> 100 µM
same,GI50,[2],7.76 µM
same,LC50,[2],> 100 µM
same,TGI,[2],66.1 µM
same,GI50,[3],8.32 µM
same,LC50,[3],> 100 µM
same,TGI,[3],46.8 µM
same,GI50,[4],4.17 µM
same,LC50,[4],47.9 µM
same,TGI,[4],15.1 µM
same,GI50,[5],4.07 µM
same,LC50,[5],> 100 µM
same,TGI,[5],21.4 µM
same,GI50,[6],4.17 µM
same,LC50,[6],81.3 µM
same,TGI,[6],18.6 µM
same,GI50,[7],4.79 µM
same,LC50,[7],> 100 µM
same,TGI,[7],53.7 µM
same,GI50,[8],8.51 µM
same,LC50,[8],> 100 µM
same,TGI,[8],47.9 µM
same,GI50,[9],4.07 µM
same,LC50,[9],> 100 µM
same,TGI,[9],26.9 µM
same,GI50,[10],3.98 µM
same,LC50,[10],45.7 µM
same,TGI,[10],17.8 µM
same,GI50,[11],3.89 µM
same,LC50,[11],53.7 µM
same,TGI,[11],16.2 µM
same,GI50,[12],8.32 µM
same,LC50,[12],58.9 µM
same,TGI,[12],23.4 µM
same,GI50,[13],3.31 µM
same,LC50,[13],> 100 µM
same,TGI,[13],15.1 µM
same,GI50,[14],10.2 µM
same,LC50,[14],63.1 µM
same,TGI,[14],25.1 µM
same,GI50,[15],3.47 µM
same,LC50,[15],38 µM
same,TGI,[15],14.1 µM
same,GI50,[16],2.09 µM
same,LC50,[16],38 µM
same,TGI,[16],11.5 µM
same,GI50,[17],8.32 µM
same,LC50,[17],> 100 µM
same,TGI,[17],36.3 µM
same,GI50,[18],6.76 µM
same,LC50,[18],> 100 µM
same,TGI,[18],44.7 µM
same,GI50,[19],11.5 µM
same,LC50,[19],> 100 µM
same,TGI,[19],38 µM
same,GI50,[20],4.27 µM
same,LC50,[20],> 100 µM
same,TGI,[20],> 100 µM
same,GI50,[21],8.51 µM
same,LC50,[21],> 100 µM
same,TGI,[21],61.7 µM
same,GI50,[22],8.51 µM
same,LC50,[22],> 100 µM
same,TGI,[22],77.6 µM
same,GI50,[23],5.62 µM
same,LC50,[23],77.6 µM
same,TGI,[23],24 µM
same,GI50,[24],4.9 µM
same,LC50,[24],> 100 µM
same,TGI,[24],35.5 µM
same,GI50,[25],3.16 µM
same,LC50,[25],60.3 µM
same,TGI,[25],13.2 µM
CSC1=Nc2c(c(C)c(-c3ccccc3)n2CCCN2CCCCC2)C2=NC(=O)CC(C)N12 (stereo not given),GI50,[1],2.69 µM
same,LC50,[1],> 100 µM
same,TGI,[1],12 µM
same,GI50,[2],2.95 µM
same,LC50,[2],79.4 µM
same,TGI,[2],10.7 µM
same,GI50,[3],2.95 µM
same,LC50,[3],> 100 µM
same,TGI,[3],> 100 µM
same,GI50,[4],1.26 µM
same,LC50,[4],5.01 µM
same,TGI,[4],2.51 µM
same,GI50,[5],4.47 µM
same,LC50,[5],> 100 µM
same,TGI,[5],28.2 µM
same,GI50,[6],3.16 µM
same,LC50,[6],33.9 µM
same,TGI,[6],11 µM
same,GI50,[7],2.4 µM
same,LC50,[7],32.4 µM
same,TGI,[7],10.5 µM
same,GI50,[8],3.39 µM
same,LC50,[8],45.7 µM
same,TGI,[8],14.1 µM
same,GI50,[9],2.57 µM
same,LC50,[9],69.2 µM
same,TGI,[9],10.2 µM
same,GI50,[10],2.95 µM
same,LC50,[10],> 100 µM
same,TGI,[10],> 100 µM
same,GI50,[11],2.45 µM
same,LC50,[11],33.9 µM
same,TGI,[11],11.2 µM
same,GI50,[12],2.34 µM
same,LC50,[12],53.7 µM
same,TGI,[12],7.24 µM
same,GI50,[13],3.63 µM
same,LC50,[13],64.6 µM
same,TGI,[13],17.4 µM
same,GI50,[14],2.88 µM
same,LC50,[14],36.3 µM
same,TGI,[14],13.2 µM
same,GI50,[15],2 µM
same,LC50,[15],14.8 µM
same,TGI,[15],4.9 µM
same,GI50,[16],2.82 µM
same,LC50,[16],38 µM
same,TGI,[16],14.1 µM
same,GI50,[17],2.4 µM
same,LC50,[17],53.7 µM
same,TGI,[17],8.51 µM
same,GI50,[18],2.57 µM
same,LC50,[18],> 100 µM
same,TGI,[18],17.8 µM
same,GI50,[19],19.1 µM
same,LC50,[19],> 100 µM
same,TGI,[19],> 100 µM
same,GI50,[20],17 µM
same,LC50,[20],> 100 µM
same,TGI,[20],74.1 µM
same,GI50,[21],3.55 µM
same,LC50,[21],> 100 µM
same,TGI,[21],47.9 µM
same,GI50,[22],2.88 µM
same,LC50,[22],> 100 µM
same,TGI,[22],9.33 µM
same,GI50,[23],1.82 µM
same,LC50,[23],> 100 µM
same,TGI,[23],9.55 µM
same,GI50,[24],2.63 µM
same,LC50,[24],85.1 µM
same,TGI,[24],9.55 µM
same,GI50,[25],2.69 µM
same,LC50,[25],> 100 µM
same,TGI,[25],10 µM
